{"source": "BindingDB's records for doi:10.1021/acs.jmedchem.7b00924", "about": "(University of Copenhagen, 2017)", "target": "T1, Sodium- and chloride-dependent betaine transporter (Mus musculus, UniProt P31651)", "T1 sequence (P31651 whole entry)": "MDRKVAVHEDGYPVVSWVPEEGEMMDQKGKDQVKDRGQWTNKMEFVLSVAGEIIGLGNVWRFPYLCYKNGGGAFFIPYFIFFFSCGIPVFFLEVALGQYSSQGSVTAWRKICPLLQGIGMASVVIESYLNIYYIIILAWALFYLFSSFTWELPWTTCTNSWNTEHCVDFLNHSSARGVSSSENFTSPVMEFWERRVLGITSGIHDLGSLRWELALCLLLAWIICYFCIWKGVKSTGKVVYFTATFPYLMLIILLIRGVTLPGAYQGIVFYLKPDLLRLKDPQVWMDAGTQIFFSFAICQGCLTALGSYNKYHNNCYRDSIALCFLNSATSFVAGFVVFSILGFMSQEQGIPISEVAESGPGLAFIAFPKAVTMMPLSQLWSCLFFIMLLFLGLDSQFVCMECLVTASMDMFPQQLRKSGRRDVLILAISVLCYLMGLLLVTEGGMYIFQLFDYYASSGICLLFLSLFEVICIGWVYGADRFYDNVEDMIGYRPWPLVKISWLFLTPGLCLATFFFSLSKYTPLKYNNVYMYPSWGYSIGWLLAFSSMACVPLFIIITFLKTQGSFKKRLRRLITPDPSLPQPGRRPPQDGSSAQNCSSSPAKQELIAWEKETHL", "assay": "Inhibition of mouse BGT1 expressed in HEK293 cells assessed as reduction in [3H]GABA uptake after 3 mins by scintillation counting method", "how_it_was_run": "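HEK293 lines stably expressing a single mouse GAT subtype, kept under blasticidin-S (5 µg/mL) selection. Cells were assayed about 24 h after plating with 30 nM [3H]GABA plus varying compound concentrations for 3 min at 37 °C in HBSS buffered with 20 mM HEPES (1 mM CaCl2, 1 mM MgCl2, pH 7.4). Cells were washed ice-cold and radioactivity counted. IC50 came from sigmoidal variable-slope fits.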"}
{"smiles": "O=C(NC1CCN(Cc2cccc(OC(F)(F)F)c2)CC1)c1ccc(Cl)cc1Cl", "values": [{"measurement": "IC50", "value": 126, "unit": "µM"}]}
